Reference: ChEMBL document CHEMBL1138207, “Engineering of a VPAC2 receptor peptide agonist to impart dipeptidyl peptidase IV stability and enhance in vivo glucose disposal” (J Med Chem, 2006)

Columns and labels:
[1] = target: T1, Pituitary adenylate cyclase-activating polypeptide type I receptor (Homo sapiens, UniProt P41586); assay: Displacement of [125I]PACAP27 from human PAC1 receptor expressed in CHO cells; format: cell-based
How it was run: (§1)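 Membranes (10 µg) from CHO cells transfected with human PAC1, VPAC1 or VPAC2 receptor were incubated with 0.1 nM 125I-PACAP27 and competing peptide for 20 min at 37 °C. Buffer: 20 mM HEPES pH 7.4, 0.5% BSA, CaCl2, bacitracin. Reactions were stopped on ice. Bound ligand was collected by filtration on PEI-treated filters and counted by scintillation. Data were fit to a single-site model.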

[2] = target: T2, Vasoactive intestinal polypeptide receptor 1 (Homo sapiens, UniProt P32241); assay: Displacement of [125I]PACAP27 from human VPAC1 receptor expressed in CHO cells; format: cell-based; how it was run: as §1
T2 sequence (P32241 whole entry): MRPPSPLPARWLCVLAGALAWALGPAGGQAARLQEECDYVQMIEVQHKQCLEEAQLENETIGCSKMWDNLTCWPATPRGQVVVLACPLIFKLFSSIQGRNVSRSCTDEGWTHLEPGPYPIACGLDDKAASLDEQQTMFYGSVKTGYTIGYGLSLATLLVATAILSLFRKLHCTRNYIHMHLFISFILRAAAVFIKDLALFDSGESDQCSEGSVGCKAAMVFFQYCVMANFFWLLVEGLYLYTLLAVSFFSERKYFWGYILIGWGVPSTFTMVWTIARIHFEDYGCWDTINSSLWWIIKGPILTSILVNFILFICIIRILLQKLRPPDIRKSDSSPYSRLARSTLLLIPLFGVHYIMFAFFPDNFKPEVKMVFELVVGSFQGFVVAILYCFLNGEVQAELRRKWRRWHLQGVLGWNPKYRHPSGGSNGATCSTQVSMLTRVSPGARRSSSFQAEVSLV

[3] = target: T1, Pituitary adenylate cyclase-activating polypeptide type I receptor; assay: Activity at human PAC1 receptor in CHO cells by measuring cAMP accumulation; format: cell-based
How it was run: (§2)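 CHO cells transfected with human PAC1, VPAC1 or VPAC2 receptor were incubated with peptide for 15 min at 37 °C. Buffer: HEPES pH 7.4 saline with 1% BSA, bacitracin and 100 µM IBMX as phosphodiesterase inhibitor. cAMP was measured by competitive 125I-cAMP scintillation proximity assay. Curves were fit to a single-site model.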

[4] = target: T2, Vasoactive intestinal polypeptide receptor 1; assay: Activity at human VPAC1 receptor in CHO cells by measuring cAMP accumulation; format: functional, cell-based; how it was run: as §2

T1 sequence (P41586 whole entry): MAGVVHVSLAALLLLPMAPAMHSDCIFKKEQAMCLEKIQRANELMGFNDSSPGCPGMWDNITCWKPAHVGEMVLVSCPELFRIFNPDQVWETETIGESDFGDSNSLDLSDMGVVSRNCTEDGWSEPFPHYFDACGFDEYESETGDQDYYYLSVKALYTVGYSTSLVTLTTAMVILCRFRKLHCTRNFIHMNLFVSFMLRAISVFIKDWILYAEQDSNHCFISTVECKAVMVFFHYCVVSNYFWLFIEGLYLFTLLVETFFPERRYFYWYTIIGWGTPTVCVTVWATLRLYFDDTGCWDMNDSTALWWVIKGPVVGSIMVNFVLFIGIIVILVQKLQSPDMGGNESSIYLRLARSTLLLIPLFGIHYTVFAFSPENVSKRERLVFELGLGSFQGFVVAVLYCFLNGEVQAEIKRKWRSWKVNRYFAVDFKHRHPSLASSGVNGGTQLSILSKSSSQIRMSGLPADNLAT

- IC50 [1]: 3 nM
- IC50 [2]: 12 nM
- EC50 [3]: 0.13 nM
- EC50 [4]: 0.6 nM
Structure (SMILES): CC[C@H](C)[C@H](NC(=O)CNC(=O)[C@H](CC(=O)O)NC(=O)[C@H](CO)NC(=O)[C@@H](N)Cc1cnc[nH]1)C(=O)N[C@@H](Cc1ccccc1)C(=O)N[C@H](C(=O)N[C@@H](CC(=O)O)C(=O)N[C@@H](CO)C(=O)N[C@@H](Cc1ccc(O)cc1)C(=O)N[C@@H](CO)C(=O)N[C@@H](CCCN=C(N)N)C(=O)N[C@@H](Cc1ccc(O)cc1)C(=O)N[C@@H](CCCN=C(N)N)C(=O)N[C@@H](CCCCN)C(=O)N[C@@H](CCC(N)=O)C(=O)N[C@@H](CCSC)C(=O)N[C@@H](C)C(=O)N[C@H](C(=O)N[C@@H](CCCCN)C(=O)N[C@@H](CCCCN)C(=O)N[C@@H](Cc1ccc(O)cc1)C(=O)N[C@@H](CC(C)C)C(=O)N[C@@H](C)C(=O)N[C@@H](C)C(=O)N[C@H](C(=O)N[C@@H](CC(C)C)C(=O)O)C(C)C)C(C)C)[C@@H](C)O
